Screening data as filed in PubChem BioAssay.
rRNA inh HTS = inhibitors of bacterial rRNA selective over humanized ribosomes | E. coli WT GFP vs humanized-ribosome RFP mutants, fluorescence, 24 h; active compounds read low; DMSO median 0, no signal -100 | GFP signal change (wild-type ribosome), % (concentration not given with the values) | AID 720706 | 1.6% of 350,000 active;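 active means significant combined selectivity score with lowered wild-type GFP, culture density cut under 30%, mutant RFP and density less affected; inactive means any of these conditions unmet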
E-sel inducer = E-selectin induction on HUVECs. HUVEC E-selectin immunofluorescence imaging; normalized: neutral wells 0, TNF-alpha wells 100. activation, % at 7.58 µM. 0.37% of 260,000 active;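 active means mean E-selectin-positive cell signal at least 10% of the positive control, reached in at least 60% of replicates, without over 20% cell loss; inconclusive means no rule given, readout overlaps actives, possibly toxicity-flagged; inactive means the rest, including those meeting only one limit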
Target sequence (P16581 whole entry, looked up): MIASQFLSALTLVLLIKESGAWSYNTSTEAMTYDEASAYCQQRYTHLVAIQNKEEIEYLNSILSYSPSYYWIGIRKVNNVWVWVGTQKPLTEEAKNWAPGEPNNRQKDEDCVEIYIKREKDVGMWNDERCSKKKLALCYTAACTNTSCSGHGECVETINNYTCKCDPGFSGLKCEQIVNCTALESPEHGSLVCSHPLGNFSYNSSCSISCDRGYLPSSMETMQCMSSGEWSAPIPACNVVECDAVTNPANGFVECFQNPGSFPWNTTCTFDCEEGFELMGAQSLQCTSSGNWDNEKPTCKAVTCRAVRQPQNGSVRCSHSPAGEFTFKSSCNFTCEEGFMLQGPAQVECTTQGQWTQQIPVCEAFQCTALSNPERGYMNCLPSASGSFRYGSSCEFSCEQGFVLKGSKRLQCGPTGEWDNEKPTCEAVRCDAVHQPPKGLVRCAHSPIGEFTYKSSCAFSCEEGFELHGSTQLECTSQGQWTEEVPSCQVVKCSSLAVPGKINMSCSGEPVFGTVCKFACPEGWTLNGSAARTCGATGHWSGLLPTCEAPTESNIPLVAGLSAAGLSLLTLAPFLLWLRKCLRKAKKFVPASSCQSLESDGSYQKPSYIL
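System: HUVEC / Compound: single concentration / Signal: immunofluorescence imaging / Read-out: percent E-selectin-positive cells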
DENV2 CPE rescue = protects cells from dengue virus 2 cytopathic effect; AID 651640; 1.7% of 350,000 active; CPE inhibition, % at 9.99 µM; DENV2-infected cells, cytopathic effect rescue, plate reader; in the data active means CPE inhibition above about 20%, passing the limit was not always enough; inconclusive means no clear call, values can overlap the other calls; tested in BHK-21 cells;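 further: 0% = median of neutral control wells and 100% = median of positive control wells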
Cneo AK release = causes C. neoformans cell lysis; AID 651654; adenylate kinase release luminescence, 4 h; normalised: neutral wells 0, clomiphene wells 100; lysis activity, % at 15 µM; 0.2% of 360,000 active;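 active means mean lysis activity across replicates of at least 80%, whatever share of replicates individually reach that level; inactive means mean lysis activity below 80%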
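Test system: log-phase Cryptococcus neoformans yeast cells; Quantity: yeast cell density of 5 × 10^6 cells/mL; Buffer or medium: YPD; Doses: single compound concentration per well; Timing: 4 h at 37 °C static, read 1 h later; Measured by: AK luminescence; Read-out basis: lysis from increased AK signal; Control set: Clomiphene as positive control.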
miR122 inh = inhibitors of miR-122 in Huh7 cells; Huh7 miR-122 Renilla luciferase sensor, 48 h; neutral wells = 0, positive control = 100; activation (reporter increase), % at 12.5 µM; AID 602342; 0.3% of 340,000 active;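 active means mean replicate activation score at least 90 and every replicate individually at or above 90; inconclusive means only one of the two criteria met; inactive means neither criterion met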;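 further: higher luciferase means less miR-122 activity so hits act as miR-122 inhibitors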
HepG2 cytotox = HepG2 cell cytotoxicity. shares compounds with rRNA inh HTS. HepG2 viability, ATP luminescence, 72 h. activity change, negative = cytotoxicity, unspecified at 26 µM. 30 tested, under 10 active;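 active means compounds whose fitted half-maximal signal-loss concentration is at most twice their highest valid dose; inconclusive means flat curve with 30 to 70% signal loss, or poor fit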
AID977621 = wild-type E. coli growth inhibition versus H69 humanized strain – H69 mutant RFP, wild-type GFP, cherry-pick, dose response; AID 977621; fluorescence, 24 h; activity change, negative = inhibition at 50 µM; 1,900 tested, under 10 active; shares compounds with rRNA inh HTS;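 active means Wild-type ribosome reporter drop at least double the humanized mutant ribosome reporter drop, growth loss under a set limit; inconclusive means no clear call, values can overlap the other calls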;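 further: wild-type GFP and H69 mutant RFP strains grown together 50/50 in each well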
AID977628 = E. coli growth inhibition, wild-type GFP versus h24 humanized RFP strain, dose response, h24 mutant RFP vs wild-type GFP, cherry-pick; E. coli WT GFP strain growth, fluorescence, 24 h; shares compounds with rRNA inh HTS; activity change, negative = inhibition at 50 µM; AID 977628; 1,900 tested, under 10 active;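 active means compound lowering the normal-ribosome reporter at least twice as much as the humanized-ribosome reporter, growth loss under a set limit; inconclusive means no clear call, values can overlap the other calls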;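 further: wild-type GFP and h24 humanized RFP strains co-cultured 1 to 1 per well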
* = called active by the depositor; ? = inconclusive; / = no result given; [ ] = dose if it differs, or a comment. Rows were chosen to be rich in hits. Some 3.1% of all compounds tested hit in one or more screens of this group.

SMILES	rRNA inh HTS	E-sel inducer	DENV2 CPE rescue	Cneo AK release	miR122 inh	AID977621	AID977628	others
COc1ccccc1CNC(=O)c1cc2sccc2n1C	-20.4*	/	-4.8	/	7.3	-5.15	/
CC(OC(=O)CCc1nc2ccccc2c(=O)[nH]1)C(=O)c1ccc(Br)cc1 (stereo not drawn)	-23.5*	/	-1.6	-0.4	-3.1	/	?
COC(=O)c1ccc(CSc2nc3ccccc3s2)o1	-32.7*	/	-1.7	-5.2	0.6	11.1	-2.88
CCOC(=O)[C@]12CCCC=C1N(Cc1cccc3ccccc13)C(=O)[C@H](CC(=O)N1CCCCC1)C2	/	/	13.7	/	/	/	/
CN1C(=O)c2cc(NC(=O)Nc3ccc(Cl)cc3)ccc2OC[C@H]2O[C@H](CC(=O)O)CC[C@@H]21	0.1	0.3	-3.6	0.9	2.1[16.7 µM]	/	/
CC(C)CC#Cc1ccc([C@@H]2[C@@H](CO)N3C(=O)CN(C(=O)NC(C)C)C[C@@H]23)cc1	-1.0	/	/	/	/	/	/
O=C(Cn1cc(COc2c(F)c(F)cc(F)c2F)nn1)c1ccc(O)cc1	-18.2*	-1.3	-7.1	-3.9	-0.1	?	/
COc1ccc(CN(C)C[C@@H]2Oc3ccc(NC(=O)c4ccncc4)cc3CC(=O)N([C@H](C)CO)C[C@@H]2C)cc1	-3.2	0.0	8.1	1.4	8.8[16.7 µM]	/	/
CO[C@H]1CN(C)C(=O)c2ccc(NC(=O)C3CCOCC3)cc2OC[C@H](C)N(Cc2nccs2)C[C@H]1C	-1.8	-0.1	-1.9	2.0	/	/	/
COc1ccc(NC(=O)Nc2ccc3c(c2)CC(=O)N([C@@H](C)CO)C[C@@H](C)[C@H](CN(C)Cc2ccc(-c4ccccc4)cc2)O3)cc1	0.5	0.2	8.2	2.8	-4.5[16.7 µM]	/	/
c1ccc2c(c1)Nc1cc3ccccc3cc1S2	-21.0*	9.1	?	/	/	-5.29	-7.62
COc1ccc(S(=O)(=O)N2CCOCC2)cc1NC(=O)CSc1n[nH]c(=O)n1C1CC1	13.3	/	-2.9	4.3	0.5	/	/
CC1=C(C(=O)N(C)C)CC(CC(=O)NCC2CCCCC2)C(=O)N1CCCN1CCCC1=O (stereo not drawn)	5.1	/	-4.4	-1.7	-4.7	/	/
CC(=O)Nc1ccc(NS(=O)(=O)c2ccc(Cl)s2)cc1	-20.1*	1.3	-1.7	/	/	/	?
Cc1ccc(S(=O)(=O)N2C[C@@H](O)COC[C@H]3O[C@@H](CC(=O)NCc4ccc5c(c4)OCO5)CC[C@@H]32)cc1	-9.6	0.1	-5.5	0.0	0.4[16.7 µM]	/	/
C[C@@H]1CN([C@H](C)CO)S(=O)(=O)c2ccc(-c3cccnc3)cc2O[C@@H]1CN(C)C(=O)NC1CCCCC1	-1.0	0.5	4.7	6.9	26.9[16.7 µM]	/	/
O=C1OCCC1Sc1nc2ccccc2c(=O)n1Cc1ccccc1 (stereo not drawn)	-21.3*	/	/	/	/	/	-14.8
CCCOc1ccc(C(=O)Nc2ccc(CN3CCOCC3)cc2)cc1	2.4	/	7.6	-14.7	/	/	/
C[C@H](CO)N1C[C@H](C)[C@@H](CN(C)S(=O)(=O)c2ccc(F)cc2)Oc2ccc(NC(=O)Nc3ccccc3)cc2CC1=O	-2.0	-0.1	-4.2	-0.4	-5.4[16.7 µM]	/	/
O=S(=O)(c1cccc(-c2nc3ccccc3s2)c1)N1CCCC1	-22.1*	/	-1.2	1.3	-2.0	-0.211	?
CCOC(=O)C1(CCCc2ccccc2)CCN(C(=O)CCn2cncn2)CC1	-20.1*	0.3	11.8	/	/	-4.12	-10.9
COc1ccc(CN(C)C[C@H]2OCCCC[C@@H](C)Oc3ccc(NS(=O)(=O)c4cccs4)cc3C(=O)N([C@@H](C)CO)C[C@@H]2C)cc1	0.9	-0.1	11.4	10.6	-2.3[16.7 µM]	/	/
CSc1nc(N)nc(SC2C=CCCC2)c1C#N (stereo not drawn)	-23.6*	/	1.0	-1.0	-5.0	/	?	HepG2 cytotox=23
O=C(COc1cc(F)ccc1[N+](=O)[O-])NCCCc1ccccc1	-27.4*	-0.3	-10.6	/	/	-1.39	-7.18
COc1cccc(C2C3=C(CCCC3=O)Nc3[nH]n(-c4ccccc4)c(=O)c32)c1 (stereo not drawn)	2.1	/	0.3	/	21.5	/	/
